Experimental data published in ChEMBL document CHEMBL1134335, “Structure-activity relationships of pyridoxal phosphate derivatives as potent and selective antagonists of P2X1 receptors” (J Med Chem, 2001).
Calls of active or inactive are those of the source. The calls are words filed in the database; no cut-off is given here.

Legend:
[1] = molecular target: T1, P2X purinoceptor 1 (Rattus norvegicus) (UniProt P47824); assay: Inhibition of inward ion current elicited by ATP at P2X1 receptor expressed in Xenopus oocytes at 10 uM; type: functional, cell-based; settings: Oocyte
T1 sequence (whole entry): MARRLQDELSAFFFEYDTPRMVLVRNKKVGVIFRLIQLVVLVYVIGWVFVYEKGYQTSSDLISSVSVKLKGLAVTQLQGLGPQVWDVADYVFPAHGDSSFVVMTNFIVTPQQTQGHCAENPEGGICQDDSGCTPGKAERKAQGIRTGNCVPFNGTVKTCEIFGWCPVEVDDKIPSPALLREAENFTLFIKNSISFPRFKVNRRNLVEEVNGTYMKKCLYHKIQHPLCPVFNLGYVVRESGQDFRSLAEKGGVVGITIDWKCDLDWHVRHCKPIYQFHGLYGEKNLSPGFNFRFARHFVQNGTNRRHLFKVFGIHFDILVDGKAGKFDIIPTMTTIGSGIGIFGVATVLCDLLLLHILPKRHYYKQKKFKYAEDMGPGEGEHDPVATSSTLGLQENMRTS

P2Y purinoceptor 1 = P2Y purinoceptor 1 (Meleagris gallopavo, UniProt P49652); assay: Inhibition of 10 nM 2-MeS-ADP-stimulated phospholipase C in turkey erythrocyte membranes using [3H]inositol; type: functional, cell membranes
Sequence of P2Y purinoceptor 1 (P49652 whole entry): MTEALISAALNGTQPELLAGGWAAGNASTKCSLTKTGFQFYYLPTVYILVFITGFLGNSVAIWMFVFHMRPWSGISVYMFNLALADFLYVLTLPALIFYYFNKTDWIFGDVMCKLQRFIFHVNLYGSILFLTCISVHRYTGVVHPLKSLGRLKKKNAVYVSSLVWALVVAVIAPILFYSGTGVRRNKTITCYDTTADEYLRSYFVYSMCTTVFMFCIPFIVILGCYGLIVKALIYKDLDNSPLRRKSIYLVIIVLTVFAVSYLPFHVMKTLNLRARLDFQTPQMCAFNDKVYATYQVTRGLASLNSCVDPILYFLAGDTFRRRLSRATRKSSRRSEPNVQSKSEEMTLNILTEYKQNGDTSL
Procedure, shortened: (§1)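 Turkey erythrocytes labelled 18-24 h at 37 °C with 2-[³H]myo-inositol in inositol-free DMEM, then lysed hypotonically (5 mM sodium phosphate pH 7.4, 5 mM MgCl₂, 1 mM EGTA) to make ghosts. Ghosts were incubated 5 min at 30 °C in pH 7.0 Hepes/KCl buffer with 1 µM GTPγS and 10 nM 2-MeSADP. Total [³H]inositol phosphates were measured by anion-exchange chromatography; 3-8 independent determinations.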

P2X purinoceptor 1 = molecular target: T2, P2X purinoceptor 1 (Rattus norvegicus, UniProt P47824); assay: Inhibition of inward ion current elicited by ATP at P2X1 receptor expressed in Xenopus oocytes; type: functional, cell-based, Oocyte
T2 sequence (P47824 whole entry): T1 sequence (whole entry)

P2X purinoceptor 3 = molecular target: T3, P2X purinoceptor 3 (Rattus norvegicus, UniProt P49654); assay: Inhibition of inward ion current elicited by ATP was determined at recombinant P2X3 receptor expressed in Xenopus oocytes; type: functional, cell-based, Oocyte
T3 sequence (P49654 whole entry): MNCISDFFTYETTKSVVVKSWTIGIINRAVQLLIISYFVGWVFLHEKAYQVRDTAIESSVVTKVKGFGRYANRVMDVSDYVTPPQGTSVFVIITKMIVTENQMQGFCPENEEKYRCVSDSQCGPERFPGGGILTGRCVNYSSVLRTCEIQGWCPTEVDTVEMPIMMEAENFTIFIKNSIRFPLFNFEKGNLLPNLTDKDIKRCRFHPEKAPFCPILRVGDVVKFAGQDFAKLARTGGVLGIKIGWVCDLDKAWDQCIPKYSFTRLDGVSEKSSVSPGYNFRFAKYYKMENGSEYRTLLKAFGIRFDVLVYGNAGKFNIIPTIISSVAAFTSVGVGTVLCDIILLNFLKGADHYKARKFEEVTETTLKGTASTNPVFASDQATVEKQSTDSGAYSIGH

P2X purinoceptor 2 = molecular target: T4, P2X purinoceptor 2 (Rattus norvegicus, UniProt P49653); assay: Inhibition of inward ion current elicited by ATP at P2X2 receptor expressed in Xenopus oocytes; type: functional, cell-based, Oocyte
T4 sequence (P49653 whole entry): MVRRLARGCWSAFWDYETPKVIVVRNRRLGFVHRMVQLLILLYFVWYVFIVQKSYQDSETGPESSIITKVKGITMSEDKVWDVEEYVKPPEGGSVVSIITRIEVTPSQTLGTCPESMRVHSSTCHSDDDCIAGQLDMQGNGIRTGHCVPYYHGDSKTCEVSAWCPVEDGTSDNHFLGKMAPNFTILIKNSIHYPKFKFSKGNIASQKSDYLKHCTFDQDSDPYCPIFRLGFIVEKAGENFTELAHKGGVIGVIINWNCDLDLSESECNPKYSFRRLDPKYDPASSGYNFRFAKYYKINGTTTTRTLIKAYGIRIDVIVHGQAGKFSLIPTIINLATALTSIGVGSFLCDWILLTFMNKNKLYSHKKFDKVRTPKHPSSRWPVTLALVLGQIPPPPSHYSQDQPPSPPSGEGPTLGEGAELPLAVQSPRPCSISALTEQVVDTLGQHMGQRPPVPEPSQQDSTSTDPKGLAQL

[2] = molecular target: T1, P2X purinoceptor 1 (Rattus norvegicus); assay: Inhibition of inward ion current elicited by ATP at P2X1 receptor expressed in Xenopus oocytes; IA means inactive; type: functional, cell-based; settings: Oocyte
[3] = molecular target: T5, P2X purinoceptor 7 (Homo sapiens) (UniProt Q99572); assay: Percent inhibition of ATP-induced K+ efflux (with cations) in adherent HEK293 cells expressing human P2X7 receptor; type: functional, cell-based; settings: concentration not given here
T5 sequence (whole entry): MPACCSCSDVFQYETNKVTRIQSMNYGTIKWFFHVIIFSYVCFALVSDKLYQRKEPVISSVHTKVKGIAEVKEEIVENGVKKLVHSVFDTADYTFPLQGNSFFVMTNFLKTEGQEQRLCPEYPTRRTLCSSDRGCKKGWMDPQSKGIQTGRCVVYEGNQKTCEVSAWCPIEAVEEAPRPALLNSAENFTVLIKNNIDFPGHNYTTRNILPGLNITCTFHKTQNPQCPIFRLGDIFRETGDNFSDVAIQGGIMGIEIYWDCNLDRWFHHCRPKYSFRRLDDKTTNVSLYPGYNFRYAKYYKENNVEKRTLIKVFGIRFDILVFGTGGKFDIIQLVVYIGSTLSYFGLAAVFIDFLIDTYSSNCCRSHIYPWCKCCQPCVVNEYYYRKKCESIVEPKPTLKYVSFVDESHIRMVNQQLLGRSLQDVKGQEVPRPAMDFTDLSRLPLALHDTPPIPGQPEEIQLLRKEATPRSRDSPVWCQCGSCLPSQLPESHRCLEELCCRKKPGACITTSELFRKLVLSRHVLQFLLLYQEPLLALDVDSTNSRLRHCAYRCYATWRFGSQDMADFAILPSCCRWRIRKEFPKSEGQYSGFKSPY
Procedure, shortened: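 Adherent HEK293 cells stably expressing human P2X7, grown to 90% confluence, in saline with 1 mM MgCl₂ and 1.5 mM CaCl₂ (pH 7.5). Pretreated with 30 µM compound, then 3 mM ATP for 10 min at 37 °C. Cell K⁺ was extracted in 10% HNO₃ for 2 h and read by atomic absorbance relative to untreated cells. n=3, each in duplicate.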

[4] = molecular target: T5, P2X purinoceptor 7 (Homo sapiens); assay: Percent inhibition of ATP-induced K+ efflux (ethidium influx) in suspended HEK293 cells expressing human P2X7 receptor; type: functional, cell-based; settings: concentration not given here
Procedure, shortened: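 Trypsinised HEK293 cells stably expressing human P2X7 were suspended in divalent cation-free saline in a stirred cuvette at 37 °C with 20 µM ethidium bromide. Cells were treated with 30 µM compound, then 300 µM ATP.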

[5] = molecular target: T5, P2X purinoceptor 7 (Homo sapiens); assay: Percentage inhibition of ATP-induced K+ efflux (cation free) in adherent HEK293 cells expressing human P2X7 receptor; type: functional, cell-based; settings: concentration not given here
Procedure, shortened: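 Adherent HEK293 cells stably expressing human P2X7, in divalent cation-free saline (no added MgCl₂ or CaCl₂; pH 7.5). Pretreated with 30 µM compound, then 3 mM ATP for 10 min at 37 °C. Residual cell K⁺ was extracted in 10% HNO₃ for 2 h and measured by atomic absorbance against untreated cells. n=3, each in duplicate.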

[6] = molecular target: P2Y purinoceptor 1 (Meleagris gallopavo) (UniProt P49652); assay: Inhibition of 10 nM 2-MeS-ADP-stimulated phospholipase C in turkey erythrocyte membranes using [3H]inositol; IA means inactive; type: functional, cell membranes; procedure, shortened: as §1
Sequence of P2Y purinoceptor 1 (Meleagris gallopavo) (P49652 whole entry): as the sequence (P49652 whole entry) above

[7] = molecular target: T6, P2X purinoceptor 3 (Rattus norvegicus) (UniProt P49654); assay: Inhibition of inward ion current elicited by ATP at P2X3 receptor expressed in Xenopus oocytes; IA means inactive; type: functional, cell-based; settings: Oocyte
T6 sequence (whole entry): T3 sequence (P49654 whole entry)

[8] = molecular target: T7, P2X purinoceptor 2 (Rattus norvegicus) (UniProt P49653); assay: Inhibition of inward ion current elicited by ATP at P2X2 receptor expressed in Xenopus oocytes; IA means inactive; type: functional, cell-based; settings: Oocyte
T7 sequence (whole entry): T4 sequence (P49653 whole entry)

SMILES	IC50 (P2Y purinoceptor 1)	IC50 (P2X purinoceptor 1)	IC50 (P2X purinoceptor 3)	IC50 (P2X purinoceptor 2)	other results
Cc1nc(/N=N/c2ccc(C(=O)O)cc2)c(CCP(=O)(O)O)c(C=O)c1O	100000 nM	20 nM	145 nM	2400 nM	–
CC(=O)Oc1c(C)nc(/N=N/c2cc(S(=O)(=O)O)ccc2S(=O)(=O)O)c2c1COP(=O)(O)OC2	–	–	–	–	IA [2]: inactive
Cc1nc(/N=N/c2cc(S(=O)(=O)O)ccc2S(=O)(=O)O)c(CP(=O)(O)O)c(C=O)c1O	46000 nM	12 nM	340 nM	1100 nM	inhibition [3]: 51%; inhibition [4]: 100%; inhibition [5]: 28%
Cc1nc(/N=N/c2ccccc2)c2c(c1O)COP(=O)(O)OC2	–	–	–	–	Inhibition activity [6]: inactive; IA [2]: inactive
Cc1nc(/N=N/c2ccc(C(=O)O)cc2)c(COP(=O)(O)O)c(C=O)c1O	100000 nM	9.4 nM	140 nM	11900 nM	–
Cc1nc(/N=N/c2cc(CP(=O)(O)O)cc(CP(=O)(O)O)c2)c(CP(=O)(O)O)c(C=O)c1O	14500 nM	11 nM	25 nM	280 nM	inhibition [3]: 0%; inhibition [4]: 84%; inhibition [5]: -5%
Cc1ncc2c(c1O)COP(=O)(O)OC2	–	–	–	–	IA [7]: inactive; IA [8]: inactive; Inhibition activity [6]: inactive
Cc1nc(/N=N/c2ccc(C(=O)O)cc2)c2c(c1O)COP(=O)(O)OC2	–	–	–	–	inhibition [1]: 39%
Cc1nc(/N=N/c2ccc(C(=O)O)cc2)c(CP(=O)(O)O)c(C=O)c1O	–	8.1 nM	128 nM	150 nM	–

Now from value to molecule, other results behind:

IC50 (P2Y purinoceptor 1)	IC50 (P2X purinoceptor 1)	IC50 (P2X purinoceptor 3)	IC50 (P2X purinoceptor 2)	SMILES	other results
> 100000 nM	–	–	–	Cc1nc(/N=N/c2ccccc2)c(COP(=O)(O)O)c(COP(=O)(O)O)c1O	inhibition [1]: 50%
27000 nM	12 nM	36 nM	948 nM	Cc1nc(/N=N/c2ccc(P(=O)(O)O)cc2)c(CP(=O)(O)O)c(C=O)c1O	–
